{"source": "paper PMC7647946", "about": "(Drug delivery and translational research, 2021)", "key": {"[1]": {"experiment": "Pharmacokinetics of PD98059 following IV injection", "format": "in vivo, rat", "method_in_brief": "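Male Sprague-Dawley rats, urethane-anaesthetised, received slow femoral-vein infusion of test compound (0.5 mg/ml, 2 ml, 10% Tween 80/DPBS). Blood drawn at 5, 15, 30, 60, 180 and 360 min into K2-EDTA, plasma stored at −80° C. 100 μl plasma spiked with 7-hydroxyflavone, acetonitrile-precipitated, dried and reconstituted. HPLC against naïve-plasma standards; n=3 (n=1 at 6 h). PK Solver 1-/2-compartment fits; non-compartmental AUC0-t.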"}, "[2]": {"experiment": "Solubility of PD98059 in the release medium", "format": "physicochemical", "details": "0.4% v/v Tween 80 in 1X DPBS, 37° C"}, "[3]": {"experiment": "Organ", "format": "in vivo, rat", "details": "healthy rats", "method_in_brief": "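Male Sprague-Dawley rats (6–8 weeks, 275–300 g), urethane-anaesthetised, with a femoral-vein cannula. Test compound at 0.5 mg/ml in 10% Tween 80/sterile 1X DPBS, 2 ml infused slowly. Brain taken at 1 and 3 h (n=3 per time), rinsed, held at −80° C. 200–400 mg homogenised in DPBS with 7-hydroxyflavone internal standard. Cold-acetonitrile precipitation, N2 drying, mobile-phase reconstitution. HPLC-diode array against naïve-tissue standards; mean ± SD.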"}, "[4]": {"tested_on": "pERK1/2 expression in PVN", "details": "1-hour ICV infusion, rats with heart failure; ref [23]; cited from earlier work"}, "[5]": {"tested_on": "rats with heart failure", "details": "cited from earlier work"}, "[6]": {"details": "1-compartment model, IV 1 mg, healthy rats"}, "[7]": {"details": "2-compartment model, IV 1 mg, healthy rats"}, "[8]": {"details": "non-compartmental analysis, IV 1 mg, healthy rats"}, "[9]": {"details": "1-hour ICV infusion, rats with heart failure, ref [23]"}}}
{"smiles": "COc1cccc(-c2cc(=O)c3ccccc3o2)c1N", "note": "[PD98059]", "values": [{"measurement": "AUC0-inf", "setting": "[1]; [6]", "value": 76774.83, "unit": "ng·min/mL"}, {"measurement": "AUC0-t", "setting": "[1]; [6]", "value": 76774.82, "unit": "ng·min/mL"}, {"measurement": "AUMC", "setting": "[1]; [6]", "value": 1716754, "unit": "ng.min^2/ml"}, {"measurement": "C0", "setting": "[1]; [6]", "value": 3433.44, "unit": "ng/mL"}, {"measurement": "CI", "setting": "[1]; [6]", "value": 13.03, "unit": "mL/min"}, {"measurement": "K", "setting": "[1]; [6]", "value": 0.045, "unit": "min⁻¹"}, {"measurement": "MRT", "setting": "[1]; [6]", "value": 0.3727, "unit": "h"}, {"measurement": "T1/2", "setting": "[1]; [6]", "value": 0.258, "unit": "h"}, {"measurement": "V", "setting": "[1]; [6]", "value": 291.25, "unit": "mL"}, {"measurement": "Vss", "setting": "[1]; [6]", "value": 291.25, "unit": "mL"}, {"measurement": "A", "setting": "[1]; [7]", "value": 3236.5, "unit": "ng/mL"}, {"measurement": "AUC0-inf", "setting": "[1]; [7]", "value": 135064, "unit": "ng·min/mL"}, {"measurement": "AUC0-t", "setting": "[1]; [7]", "value": 131605.22, "unit": "ng·min/mL"}, {"measurement": "AUMC", "setting": "[1]; [7]", "value": 11287504.55, "unit": "ng.min^2/ml"}, {"measurement": "B", "setting": "[1]; [7]", "value": 980.76, "unit": "ng/mL"}, {"measurement": "C0", "setting": "[1]; [7]", "value": 4217.23, "unit": "ng/mL"}, {"measurement": "CI", "setting": "[1]; [7]", "value": 7.4, "unit": "mL/min"}, {"measurement": "K10", "setting": "[1]; [7]", "value": 0.031, "unit": "min⁻¹"}, {"measurement": "K12", "setting": "[1]; [7]", "value": 0.05, "unit": "min⁻¹"}, {"measurement": "K21", "setting": "[1]; [7]", "value": 0.031, "unit": "min⁻¹"}, {"measurement": "MRT", "setting": "[1]; [7]", "value": 1.393, "unit": "h"}, {"measurement": "V", "setting": "[1]; [7]", "value": 237.12, "unit": "mL"}, {"measurement": "Vss", "setting": "[1]; [7]", "value": 618.76, "unit": "mL"}, {"measurement": "α", "setting": "[1]; [7]", "value": 0.104, "unit": "min"}, {"measurement": "β", "setting": "[1]; [7]", "value": 0.0094, "unit": "min"}, {"measurement": "AUC0-t", "setting": "[1]; IV 1 mg PD98059 in solution, NCA", "value": 142720, "unit": "ng·min/mL"}, {"measurement": "K (elimination rate constant)", "setting": "[1]; non-compartmental analysis, IV 1 mg PD98059 in 10% Tween 80, healthy rats, plasma", "value": 0.0074, "unit": "min⁻¹"}, {"measurement": "AUC0-inf", "setting": "[1]; [8]", "value": 152980.9, "unit": "ng·min/mL"}, {"measurement": "AUC0-t", "setting": "[1]; [8]", "value": 142723.37, "unit": "ng·min/mL"}, {"measurement": "AUMC0-inf", "setting": "[1]; [8]", "value": 14922241.77, "unit": "ng.min^2/ml"}, {"measurement": "C0 (plasma concentration at 0 time)", "setting": "[1]; [8]", "value": 3863.5, "unit": "ng/mL"}, {"measurement": "CI (clearance)", "setting": "[1]; [8]", "value": 6.54, "unit": "mL/min"}, {"measurement": "MRT0-inf", "setting": "[1]; [8]", "value": 1.626, "unit": "h"}, {"measurement": "V (volume of distribution)", "setting": "[1]; [8]", "value": 885.82, "unit": "mL"}, {"measurement": "Vss (steady state volume of distribution)", "setting": "[1]; [8]", "value": 637.62, "unit": "mL"}, {"measurement": "T1/2 (plasma half-life)", "setting": "[1]; non-compartmental analysis, IV 1 mg, healthy rats, plasma", "value": 1.566, "unit": "h"}, {"measurement": "solubility in release medium", "setting": "[2]", "value": "approximately 113 μg/ml"}, {"measurement": "brain PD98059 level", "setting": "[3]; 1 hour after IV 1 mg", "value": "approximately 410 ng/g"}, {"measurement": "brain PD98059 level", "setting": "[3]; 3 hours after IV 1 mg", "value": "~76", "unit": "ng/g"}, {"measurement": "pERK1/2 expression in PVN", "setting": "[4]", "value": "decreased"}, {"measurement": "neuronal excitation in PVN", "setting": "[5]; [9]", "value": "decreased"}, {"measurement": "renal sympathetic nerve activity", "setting": "[5]; [9]", "value": "decreased"}, {"measurement": "plasma norepinephrine (index of overall sympathetic nerve activity)", "setting": "[5]; chronic (4 week) ICV infusions, heart failure rats, ref [19]", "value": "reduced"}]}
